Assay results reported in publication PMC11986672 (RSC Medicinal Chemistry, 2025).
Several values for one entry are separate records, joined by “and”; a condition that tells them apart may be missing. Equal values may be shown once. Entries after “also recorded” stand apart in the source; their conditions may differ. Read-outs that look alike come from different tables or passages of the source.

Columns and labels:
[1] = test system: human endometrial cancer (HEC1A) cells; experiment: MTT cytotoxicity assay, HEC1A; type: cell-based; details: for IC50: Homo sapiens, HEC-1-A, 48 h, read-out: HEC1A IC50, MTT cell viability, 48 h, n = 3 biological repeats; for Selectivity ratio: IC50 MAD11 divided by IC50 HEC1A
In short: (§1)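 HEC1A (5000/well) and MAD11 (2500/well) cells were seeded and held overnight at 37 °C. Test compound was reconstituted in DMSO and serially diluted in medium to final 160, 80, 40, 20, 10, 5, 2.5 and 1.25 μM, in triplicate, with matched DMSO in all wells. After 48 h, MTT was added for 3 h, formazan solubilised (4 mM HCl, 0.1% NP-40, isopropanol) and absorbance read at 590/620 nm. IC50 was taken against vehicle controls; selectivity = MAD11 IC50 / HEC1A IC50.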

[2] = test system: noncancerous human endometrial stromal (MAD11) cells; experiment: MTT cytotoxicity assay, MAD11; type: cell-based; details: MAD11, 48 h, read-out: MAD11 IC50
In short: as §1

[3] = test system: CALU-1 (lung squamous cell carcinoma); experiment: MTT cytotoxicity assay, CALU-1; type: cell-based; details: Homo sapiens, Calu-1, read-out: Mean IC50 CALU-1
In short: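 Uses the HEC1A MTT protocol: test compound in DMSO, diluted to final 160 down to 1.25 μM in two-fold steps, in triplicate, with equal DMSO in controls. […] CALU-1 was cultured in MEM in place of DMEM. […]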

[4] = test system: HEC1A endometrial cancer cells; experiment: Thiol rescue experiment; type: cell-based, human; details: for rescue of cytotoxicity by NAC and GSH pre-treatment: NAC or GSH 2 mM for 40 min; for IC50: Homo sapiens, HEC-1-A; for ΔIC50 (+GSH): IC50 with GSH minus IC50 of compound alone; for ΔIC50 (+NAC): IC50 with NAC minus IC50 of compound alone
In short: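 HEC1A cells were seeded on day 1 (5000/well). On day 2 they were pre-treated 40 min with NAC or GSH, 2 mM in medium neutralised to pH 7.4. Test compound was then added (final 160–1.25 μM serial dilutions, triplicate, equal DMSO), with 48 h incubation. The MTT readout (3 h, absorbance 590/620 nm) followed. IC50 was compared with cells given no thiol.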

[5] = test system: HEC1A cancer cells; experiment: Oxygen consumption rate assay; type: cell-based, human; details: over 120 minutes, compared to vehicle (DMSO) control, 21 at 20 μM
In short: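 Seahorse XF96 OCR assay. HEC1A cells (15 000/well) adhered 24 h in DMEM, 10% FBS, penicillin/streptomycin at 37 °C, 5% CO₂. Medium was then swapped for unbuffered phenol-red-free DMEM (25 mM glucose, 4 mM glutamine, 1 mM pyruvate, pH 7.4), with 40 min degassing at 37 °C without CO₂. Three baseline reads preceded compound injection; 11 cycles (3 min wait, 3 min mix, 2 min measure) followed. OCR was normalised to the third baseline reading; DMSO served as vehicle control.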

[6] = 10 mg kg−1 via oral gavage in C57BL/6 mice; cited from earlier work
[7] = Pharmacokinetic profiling in vivo; set-up: species or system C57BL/6 mice

Row | Structure (SMILES) | IC50 [1] [µM] | Selectivity ratio [1] | IC50 [2] [µM] | further results
1 | O=C1C(Cl)=C(NCCN2CCOCC2)C(=O)c2ccccc21 [BH10, 2-chloro-3-[(2-morpholin-4-ylethyl)amino]naphthalene-1,4-dione, reference compound] | 10.2 | 2.51 | 25.6 | IC50 [3]: 16.7 µM; rescue of cytotoxicity by NAC and GSH pre-treatment ([4]; HEC1A): rescued; IC50 ([4]; read-out: +GSH IC50 ± SEM): > 80 µM; IC50 ([4]; read-out: +NAC IC50): 58 µM; ΔIC50 (+GSH) [4]: >+69.78 μM; ΔIC50 (+NAC) [4]: +47.78 μM; maximum OCR increase [5]: up to 200%; half-life [6]: 21.6 min
2 | O=C1C(Cl)=C(NCCCN2CCCCC2)C(=O)c2ccccc21 [Compound 21, 2-Chloro-3-((3-(piperidin-1-yl)propyl)amino)-[1,4]-naphthoquinone] | 1.83 | 2.62 | 4.79 | IC50 [3]: 4.7 µM; decrease of potency with GSH pre-treatment (times) ([4]; HEC1A, GSH 2 mM): 8.7 times; decrease of potency with NAC pre-treatment (times) ([4]; HEC1A, NAC 2 mM): 7.1 times; rescue of cytotoxicity by NAC and GSH pre-treatment ([4]; HEC1A): partially rescued; IC50 ([4]; read-out: +GSH IC50 ± SEM): 16 µM; IC50 ([4]; read-out: +NAC IC50): 13 µM; IC50 ([4]; read-out: Alone IC50): 1.83 µM; ΔIC50 (+GSH) [4]: +14.17 μM; ΔIC50 (+NAC) [4]: +11.17 μM; maximum OCR increase [5]: approximately 280%
3 | CCCC(=O)NC1=C(NCCCN2CCCCC2)C(=O)c2ccccc2C1=O [Compound 41, N-(1,4-Dioxo-3-((3-(piperidin-1-yl)propyl)amino)-1,4-dihydronaphthalen-2-yl)butyramide] | 15 |  | > 40 | 
4 | CCCCC(=O)NC1=C(NCCCN2CCCCC2)C(=O)c2ccccc2C1=O [Compound 42, N-(1,4-Dioxo-3-((3-(piperidin-1-yl)propyl)amino)-1,4-dihydronaphthalen-2-yl)pentanamide] | 15 |  | > 40 | 
5 | CC(=O)NC1=C(NCCN2CCOCC2)C(=O)c2ccccc2C1=O [Compound 43, N-(3-((2-Morpholinoethyl)amino)-1,4-dioxo-1,4-dihydronaphthalen-2-yl)acetamide] | > 40 |  | > 40 | 
6 | Cc1nc2c(n1CCCN1CCCCC1)C(=O)c1ccccc1C2=O [Compound 44, 2-Methyl-1-(3-(piperidin-1-yl)propyl)-1H-naphtho[2,3-d]imidazole-4,9-dione] | 6.4 | 3.6 and 3.59 | 23 | IC50 [3]: 15.4 µM; rescue of cytotoxicity by NAC and GSH pre-treatment ([4]; HEC1A): did not rescue; also recorded: unaffected; IC50 ([4]; read-out: +GSH IC50 ± SEM): 7.4 µM; IC50 ([4]; read-out: +NAC IC50): 6.8 µM; IC50 ([4]; read-out: Alone IC50): 6.4 µM; ΔIC50 (+GSH) [4]: +1.00 μM; ΔIC50 (+NAC) [4]: +0.40 μM; maximum OCR increase [5]: 130%; half-life ([7]; C57BL/6, mouse, plasma, po, 20 mg/kg): 26.8 min; half-life longer than BH10 ([7]; oral administration, versus BH10 t1/2 = 21.6 min): 5.2 min
7 | CCc1nc2c(n1CCCN1CCCCC1)C(=O)c1ccccc1C2=O [Compound 45, 2-Ethyl-1-(3-(piperidin-1-yl)propyl)-1H-naphtho[2,3-d]imidazole-4,9-dione] | 12 | 2.92 | 35 | 
8 | CCCc1nc2c(n1CCCN1CCCCC1)C(=O)c1ccccc1C2=O [Compound 46, 1-(3-(Piperidin-1-yl)propyl)-2-propyl-1H-naphtho[2,3-d]imidazole-4,9-dione] | 19 |  | > 40 | 
9 | CCCCc1nc2c(n1CCCN1CCCCC1)C(=O)c1ccccc1C2=O [Compound 47, 2-Butyl-1-(3-(piperidin-1-yl)propyl)-1H-naphtho[2,3-d]imidazole-4,9-dione] | 14 | 1.80 | 24 | 
10 | Cc1nc2c(n1CCN1CCOCC1)C(=O)c1ccccc1C2=O [Compound 48, 2-Methyl-1-(2-morpholinoethyl)-1H-naphtho[2,3-d]imidazole-4,9-dione] | > 40 |  | > 40 | 
11 | O=C(Cc1ccccc1)NC1=C(NCCCN2CCCCC2)C(=O)c2ccccc2C1=O [Compound 50, N-(1,4-Dioxo-3-((3-(piperidin-1-yl)propyl)amino)-1,4-dihydronaphthalen-2-yl)-2-phenylacetamide] | 8.8 | 4.4 and 4.43 | 39 | 
